Our source for the IC50, inhibition and Activity values is ChEMBL document CHEMBL2311256, “Design and synthesis of biaryl aryl stilbenes/ethylenes as antimicrotubule agents” (Eur J Med Chem, 2013).

One test concerns A549. Put plainly: Cytotoxicity against human A549 cells after 48 hrs by MTT assay. To be noted: A549, 48 h. In kind it is functional, cell-based. The procedure, abridged:
(§1)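 Cells given 24 h settling, then 48 h continuous exposure to 1, 10, 100 and 1000 µM in triplicate wells. A549, SK-N-SH and HeLa grown in DMEM with 10% FBS; DU145 in MEM with non-essential amino acids, 1 mM pyruvate, insulin and 10% FBS; all at 37 °C, 5% CO2. Read-out was MTT (60 min, 37 °C), DMSO elution, 560 nm. IC50 = 50% absorbance reduction versus control, mean ± SD of three experiments.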

The species entered for the next test is Bos taurus. Put plainly: Inhibition of bovine brain tubulin polymerization at 5 uM by fluorescence assay.
The next test has as its system SK-N-SH. Put plainly: Cytotoxicity against human SK-N-SH cells after 48 hrs by MTT assay. In kind it is functional, cell-based. A digest of the protocol:
as §1

Test [1] has as its system HeLa. Put plainly: Cytotoxicity against human HeLa cells after 48 hrs by MTT assay. In kind it is functional, cell-based. A digest of the protocol:
as §1

The next test deals with DU-145. Put plainly: Cytotoxicity against human DU145 cells after 48 hrs by MTT assay. The conditions noted are these: DU-145, 48 h. In kind it is functional, cell-based. A digest of the protocol:
as §1

In test [2] the target is T1, Tubulin (Homo sapiens) (UniProt P68371+Q9H4B7+P0DPH7+P68366+Q13509+Q71U36+P04350+Q3ZCM7+P07437+P68363+Q9BQE3+Q6PEY2+Q13885+Q9BVA1+Q9BUF5). The experiment in a line: Inhibition of tubulin polymerization in human HeLa cells assessed as tubulin cytoskeleton at 10 uM after 24 hrs by immunohistochemistry analysis. In kind it is cell-based. A digest of the protocol: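 HeLa on coverslips treated 24 h at 10 µM, then fixed in 3.5% formaldehyde/PBS for 10 min and permeabilized with 0.5% Triton X-100/0.05% Tween-20. Blocked in 2% BSA, stained with anti-tubulin (1:200, 4 h, RT) and FITC anti-mouse secondary (1:500, 1 h), DAPI counterstain. Imaged by fluorescence microscopy; five fields of view.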

Test [3] deals with HeLa. Put plainly: Antimitotic activity in human HeLa cells assessed as accumulation at G2/M phase at 10 uM after 24 hrs by flow cytometry analysis (reference value: 19.4%). In kind it is functional. The procedure, abridged:
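Cells treated 24 h at 10 µM, trypsin-EDTA harvested, fixed in ice-cold 70% ethanol at 4 °C for 30 min, then stained 30 min in propidium iodide (0.2 mg) plus RNase A (2 mg) per 1 mL. DNA content of 20,000 events measured by flow cytometry, and the percentage of cells in G2/M quantified against untreated and DMSO controls.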

The nature of test [4]: Inhibition of bovine brain tubulin polymerization by fluorescence assay. More on the design: species or system Bos taurus.
For test [5], the system named is HeLa. Put plainly: Induction of cyclin B1 expression in human HeLa cells at 10 uM after 24 hrs by immunoblotting. In kind it is functional, cell-based. A digest of the protocol: (§2)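 HeLa seeded at 1 × 10^5 cells/well and treated 24 h. Cells washed with PBS, lysed in 1X SDS sample buffer, run on SDS-PAGE and transferred to nitrocellulose. Blots probed with anti-cyclin B1 (1:1500) and HRP goat anti-rabbit secondary (1:5000), detected by enhanced chemiluminescence.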

The target of test [6] is T1, Tubulin (Homo sapiens). The experiment in a line: Inhibition of tubulin polymerization in human HeLa cells assessed as tubulin polymerized fraction at 1 uM after 24 hrs by immunohistochemistry analysis. In kind it is cell-based.
For test [7], the system named is HeLa. Put plainly: Induction of cyclin B1 expression in human HeLa cells at 1 uM after 24 hrs by immunoblotting. In kind it is functional, cell-based. A digest of the protocol: as §2
Test [8] addresses T1, Tubulin (Homo sapiens). Put plainly: Inhibition of tubulin polymerization in human HeLa cells assessed as tubulin soluble fraction at 10 uM after 24 hrs by immunohistochemistry analysis. In kind it is cell-based.
Test [9] deals with T1, Tubulin (Homo sapiens). The conditions noted are these: HeLa, 1 uM.

Calls of active or inactive are those of the source. The calls are words filed in the database; no cut-off is given here.

Turning to `C=C(c1ccc(OC)cc1)c1cc(OC)c(OC)c(OC)c1-c1ccc(OC)cc1`, the IC50 was 14 µM with A549, 75 µM in the test with SK-N-SH, 72 µM in the test with HeLa [1] and 37 µM with DU-145. This molecule also had an inhibition in the test filed under Bos taurus of 40%.
In the same order, the values of `COc1ccc(/C=C/c2cc(OC)c(OC)c(OC)c2-c2ccccc2)cc1` are 36 µM, 11 µM, 26 µM, 51 µM and 22%.
For the molecule `C=C(c1ccc(OC)cc1)c1cc(OC)c(OC)c(OC)c1-c1ccc(F)c(F)c1`, on Tubulin (Homo sapiens) [2], the inhibition entry is “Active”. For the same molecule, the IC50 is 6.5 µM in the test with A549; 7.5 µM in the test on SK-N-SH; 5.9 µM in the test with HeLa [1]; 6.8 µM in the test on DU-145; 11.2 µM in test [4]. Besides, the Activity in the test on HeLa [3] was determined as 70.02%. In the test filed under Bos taurus, this molecule registered an inhibition of 53%. The outcome in the test with HeLa [5] was Active.
In the case of `CC(=O)O[C@H]1C(=O)[C@@]2(C)[C@H]([C@H](OC(=O)c3ccccc3)[C@]3(O)C[C@H](OC(=O)[C@H](O)[C@@H](NC(=O)c4ccccc4)c4ccccc4)C(C)=C1C3(C)C)[C@]1(OC(C)=O)CO[C@@H]1C[C@@H]2O`, on Tubulin (Homo sapiens) [6], the inhibition result is “Active”. Also, the outcome with HeLa [7] was Active.
Regarding `COc1cc(/C=C/c2ccc(C)cc2)c(-c2ccccc2)c(OC)c1OC`, the IC50 in the test on A549 worked out at 54 µM; in the test with SK-N-SH, 31 µM; with HeLa [1] it was 45 µM; in the test with DU-145, 101 µM. The inhibition in the test listed under Bos taurus was 47%.
The corresponding values for `COc1cc(/C=C/c2ccccc2)c(-c2ccccc2)c(OC)c1OC` are 79 µM, 63 µM, 89 µM, 82 µM and 41%.
The corresponding values for `COc1ccc(/C=C/c2cc(OC)c(OC)c(OC)c2-c2ccc(C(C)(C)C)cc2)cc1` are 32 µM, 30 µM, 28 µM, 45 µM and 33%.
On to `COc1ccc(/C=C/c2cc(OC)c(OC)c(OC)c2-c2ccc3ccccc3c2)cc1`, for which the IC50 in the test on A549 worked out at 14 µM; in the test on SK-N-SH, 16 µM; in the test with HeLa [1], 13 µM; with DU-145, 32 µM. The molecule further came in with an inhibition in the test filed under Bos taurus of 50%.
In the case of `COc1ccc(/C=C/c2cc(OC)c(OC)c(OC)c2-c2ccc(OC)c(OC)c2)cc1`, the IC50 was 28 µM in the test on A549, 42 µM with SK-N-SH, 45 µM in the test with HeLa [1] and 34 µM with DU-145. Further, the inhibition in the test listed under Bos taurus came to 33%.
Regarding `C=C(c1ccc(OC)cc1)c1cc(OC)c(OC)c(OC)c1-c1ccc2c(c1)OCO2`, the inhibition result on Tubulin (Homo sapiens) [2] and at Tubulin (Homo sapiens) [8] was “Active” in each case. Further, the IC50 came out at 5 µM with A549; 6.1 µM with SK-N-SH; 5.4 µM in the test on HeLa [1]; 6 µM in the test on DU-145; 8.6 µM in test [4]. Besides, the Activity in the test on HeLa [3] amounted to 73%. The inhibition in the test filed under Bos taurus came out at 56%. The result in the test with HeLa [5] was Active.
On to `C=C(c1ccc(OC)cc1)c1cc(OC)c(OC)c(OC)c1-c1ccc(C(C)(C)C)cc1`, for which the IC50 was 27 µM in the test on A549, 24 µM in the test with SK-N-SH, 39 µM in the test with HeLa [1] and 39 µM in the test with DU-145. Besides, the inhibition in the test filed under Bos taurus came out at 23%.
With `C=C(c1ccc(Cl)cc1)c1cc(OC)c(OC)c(OC)c1-c1ccccc1`, the IC50 came to 40 µM in the test on A549, 25 µM in the test on SK-N-SH, 34 µM in the test on HeLa [1] and 29 µM with DU-145. The molecule also came in with an inhibition in the test listed under Bos taurus of 51%.
`C=C(c1ccc(OC)cc1)c1cc(OC)c(OC)c(OC)c1-c1ccccc1`: the IC50 with A549 is 22 µM; in the test with SK-N-SH it was 31 µM; in the test with HeLa [1], 11 µM; in the test with DU-145, 8 µM. In addition, the inhibition in the test listed under Bos taurus amounted to 49%.
In the same order, the values of `C=C(c1ccc(OC)cc1)c1cc(OC)c(OC)c(OC)c1-c1ccc(Cl)cc1` are 29 µM, 15 µM, 30 µM, 33 µM and 40%.
The corresponding values for `COc1ccc(/C=C/c2cc(OC)c(OC)c(OC)c2-c2ccc(Cl)cc2)cc1` are 30 µM, 15 µM, 49 µM, 35 µM and 26%.
The corresponding values for `C=C(c1ccc(OC)cc1)c1cc(OC)c(OC)c(OC)c1-c1ccc2ccccc2c1` are 15 µM, 6 µM, 35 µM, 46 µM and 21%.
For `COc1ccc(/C=C/c2cc(OC)c(OC)c(OC)c2-c2ccc(OC)cc2)cc1`, the IC50 in the test on A549 was 35 µM; with SK-N-SH, 36 µM; in the test with HeLa [1] it was 19 µM; with DU-145, 34 µM. This molecule also displayed an inhibition in the test filed under Bos taurus of 20%.
Turning to `COC(=O)Nc1nc2cc(C(=O)c3cccs3)ccc2[nH]1`, at Tubulin (Homo sapiens) [9], the inhibition entry was “Active”.
For the molecule `COc1ccc(/C=C/c2cc(OC)c(OC)c(OC)c2-c2ccc3c(c2)OCO3)cc1`, the inhibition result at Tubulin (Homo sapiens) [2] and at Tubulin (Homo sapiens) [8] was “Active” throughout. Besides, the 50% inhibitory concentration (IC50) with A549 stood at 6.3 µM; in the test on SK-N-SH it was 8 µM; with HeLa [1], 8.7 µM; in the test on DU-145 it was 7.3 µM; in test [4], 6.8 µM. The Activity with HeLa [3] is reported as 73.02%. In the test filed under Bos taurus, this molecule returned an inhibition of 62%. For the same molecule, the result in the test with HeLa [5] was Active.
Turning to `C=C(c1ccc(C(F)(F)F)cc1)c1cc(OC)c(OC)c(OC)c1-c1ccccc1`, the IC50 stood at 48 µM in the test with A549, 13 µM in the test with SK-N-SH, 32 µM in the test with HeLa [1] and 31 µM with DU-145. The inhibition in the test filed under Bos taurus amounted to 49%.
The corresponding values for `COc1ccc(/C=C/c2cc(OC)c(OC)c(OC)c2-c2ccc(F)c(C)c2)cc1` are 18 µM, 19 µM, 17 µM, 23 µM and 48%.
Turning to `C=C(c1ccc(C)cc1)c1cc(OC)c(OC)c(OC)c1-c1ccccc1`, the IC50 with A549 came to 35 µM; in the test with SK-N-SH, 31 µM; in the test with HeLa [1], 28 µM; with DU-145 it was 28 µM. The molecule further displayed an inhibition in the test filed under Bos taurus of 32%.
As for `C=C(c1ccccc1)c1cc(OC)c(OC)c(OC)c1-c1ccccc1`, the IC50 in the test with A549 turned out to be 17 µM; in the test on SK-N-SH, 34 µM; in the test on HeLa [1] it was 42 µM; with DU-145, 36 µM. In the test filed under Bos taurus, the inhibition worked out at 40%.
As for `COc1ccc(/C=C/c2cc(OC)c(OC)c(OC)c2-c2ccc(F)c(F)c2)cc1`, on Tubulin (Homo sapiens) [2], the inhibition entry is “Active”. For the same molecule, the IC50 worked out at 7.5 µM in the test with A549; 6.9 µM with SK-N-SH; 9.2 µM with HeLa [1]; 7.5 µM in the test on DU-145; 9.2 µM in [4]. Moreover, in the test with HeLa [3], the Activity is recorded as 71.16%. For the same molecule, the inhibition in the test filed under Bos taurus was 55%. In the test on HeLa [5], the result was Active.
